Screening data from PubChem BioAssay.
Cl transport mod: KCC2 cotransporter modulators, thallium flux, primary screen, cell-based, HEK293 KCC2, FluoZin-2 fluorescence, MLSMR; Solute carrier family 12 member 5 (Homo sapiens), Q9H2X9; KCC2 cells, thallium flux FluoZin-2 fluorescence; B-score of Tl+ flux slope (higher = more flux/activation; lower = inhibition) at 10 µM; 190,000 compounds, 2.2% hits; AID 1456, 2008;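 active means thallium flux slope and its plate-corrected score both differing from the plate sample mean at a set confidence after two filtering rounds, in either direction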;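 further: slope of fluorescence scaled to starting intensity during 10 to 20 s after thallium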
Target sequence (Q9H2X9 whole entry, looked up): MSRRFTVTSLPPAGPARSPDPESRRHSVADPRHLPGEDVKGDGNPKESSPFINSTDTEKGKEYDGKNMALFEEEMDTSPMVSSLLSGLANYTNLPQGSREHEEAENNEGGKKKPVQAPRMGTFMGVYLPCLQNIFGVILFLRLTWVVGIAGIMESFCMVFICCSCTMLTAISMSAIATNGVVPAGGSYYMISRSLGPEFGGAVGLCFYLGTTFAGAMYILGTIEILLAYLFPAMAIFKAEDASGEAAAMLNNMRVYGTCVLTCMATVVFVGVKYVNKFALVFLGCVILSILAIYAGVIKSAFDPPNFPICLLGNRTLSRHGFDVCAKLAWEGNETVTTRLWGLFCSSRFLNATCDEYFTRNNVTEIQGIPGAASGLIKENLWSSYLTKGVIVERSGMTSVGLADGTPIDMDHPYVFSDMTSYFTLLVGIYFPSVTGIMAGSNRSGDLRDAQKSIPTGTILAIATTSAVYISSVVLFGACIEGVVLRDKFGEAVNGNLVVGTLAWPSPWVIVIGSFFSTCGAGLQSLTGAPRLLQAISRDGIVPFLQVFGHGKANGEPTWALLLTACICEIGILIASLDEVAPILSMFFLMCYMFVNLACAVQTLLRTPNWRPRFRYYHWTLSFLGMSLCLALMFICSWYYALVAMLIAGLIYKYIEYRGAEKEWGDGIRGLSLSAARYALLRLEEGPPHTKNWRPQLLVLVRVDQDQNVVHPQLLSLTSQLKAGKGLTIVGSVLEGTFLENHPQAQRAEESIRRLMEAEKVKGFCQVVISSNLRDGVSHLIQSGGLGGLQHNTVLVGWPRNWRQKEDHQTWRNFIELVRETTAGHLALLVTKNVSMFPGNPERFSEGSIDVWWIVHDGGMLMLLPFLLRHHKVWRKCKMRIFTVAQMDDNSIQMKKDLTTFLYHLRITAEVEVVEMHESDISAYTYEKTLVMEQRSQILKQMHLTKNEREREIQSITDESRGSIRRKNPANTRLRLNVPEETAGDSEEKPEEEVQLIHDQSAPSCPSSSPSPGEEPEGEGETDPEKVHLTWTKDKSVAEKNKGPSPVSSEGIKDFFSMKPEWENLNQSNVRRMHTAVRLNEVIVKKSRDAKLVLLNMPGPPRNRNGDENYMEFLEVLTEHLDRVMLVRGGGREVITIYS
b-catenin transl: modulators of beta-catenin nuclear translocation, primary screen, imaging, HeLa cells, immunofluorescence, high-content. nuclear translocation activity, % at 5 µM. 190,000 compounds, 0.3% hits. AID 1665, 2009;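 active means nuclear translocation activity above 50% at 5 µM, with a well cell count of 50 or more; inconclusive means wells under 50 cells across six images, flagged as toxic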;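 further: per-cell ratio of nuclear to cytoplasmic median beta-catenin stain intensity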
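System: Human HeLa cells, endogenous beta-catenin | Compound dosing: 5 µM primary, 0.02–20 µM confirmation | Timing: 24 h compound exposure at 37°C, 5% CO2 | Measured by: Fluorescence imaging of beta-catenin antibody stain plus DAPI | Read-out basis: % activation of per-cell nuclear versus cytoplasmic median beta-catenin signal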
WT yeast gro inh: growth inhibition of WT strain, primary screen, mitochondrial fusion inhibitor project, WT and mutant strains, chemical genetic. 190,000 compounds, 2.1% hits. mitochondrial fusion phenotypic screen. inhibition, % at 10 µM; in the data active means inhibition above about 58%; tested in S. cerevisiae
Pf gametocyte: late stage P. falciparum gametocyte viability inhibitors, primary screen, ATP luminescence, HTS | AID 743093, 2013 | inhibition, % at 10.9 µM | 150,000 compounds, 0.065% hits | P. falciparum stage V gametocytes, 24 h;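 active means inhibition above the mean plus 3 SD of compounds within the control limits, set per campaign, cut at about 38% in these data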
MT stabilizer: microtubule stabilizers in HeLa cells, primary screen, imaging, high-content imaging | AID 2205, 2009 | HeLa tubulin immunostaining HCS, 24 h; share of cells brighter than vehicle mean+2SD | 200,000 compounds, 0.83% hits | % tubulin-high responders, % at 10 µM;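 active means plate Z-score above 3 for both tubulin-high and condensed-nucleus cell shares, with cell loss under 80%, at 10 µM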;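 further: anti alpha tubulin signal scored within the nucleus-defined area of each cell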
KCC2 sec1: KCC2 modulators in sodium-free buffer, confirmation, cell-based, HEK293 KCC2, thallium flux, secondary assay; shares compounds with Cl transport mod; FluoZin2 fluorescence; active compounds read high; normalised thallium flux (F/F0 slope) at 10 µM; 3,700 compounds, 15% hits;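 active means thallium flux slope above the same plate's solvent-only control mean plus 3 SD; inconclusive means the two replicate wells disagree; inactive means no significant difference from solvent-only control wells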
KCC2 bumet counter: thallium flux persisting under bumetanide in KCC2 cells, confirmation, counter-screen for KCC2 modulator project, cell-based, HEK293 KCC2, FluoZin2, secondary assay 3. normalized thallium flux at 10 µM. HEK293-KCC2 + bumetanide/ouabain; active compounds read high. 3,700 compounds, 49% hits. shares compounds with Cl transport mod;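 active means thallium entry rate above the same plate's blocked-transporter control wells by more than 3 SD; inconclusive means the two repeat wells disagree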;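 further: raw slope of fluorescence over initial fluorescence between 10 and 20 s after thallium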
KCC2 secondary2: KCC2 modulators without ouabain present, confirmation, cell-based, HEK293 KCC2, thallium flux, FluoZin2, secondary assay 2 | shares compounds with Cl transport mod | thallium flux FluoZin2 fluorescence; actives lie on both sides; F/F0 rise rate, 10–20 s post-thallium | normalized thallium flux at 10 µM | 3,700 compounds, 23% hits;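 active means thallium flux slope more than 3 SD above or below the plate's solvent-only control mean, mostly below; inconclusive means the two repeat wells disagreed; inactive means no significant shift from solvent-only controls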
HEK counter1: thallium flux modulation in parental HEK cells, confirmation, counter-screen for KCC2 modulator project, cell-based, counterscreen 1 | shares compounds with Cl transport mod | HEK293 parental cells, thallium flux FluoZin2, ouabain; baseline-ratio fluorescence slope, 10–20 s after thallium | thallium flux rate (normalised fluorescence) at 10 µM | 3,700 compounds, 46% hits | AID 1716, 2009;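 active means thallium flux rate significantly above the same plate's solvent-only control wells, beyond their mean plus 3 SD; inconclusive means the two replicate wells gave conflicting results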
KCC2 ouabain: KCC2 inhibitors and activators, ouabain retest, confirmation, HEK-KCC2 cells; shares compounds with Cl transport mod; HEK293-KCC2, thallium flux FluoZin2 fluorescence; bidirectional: low = inhibitor, high = activator; raw Tl+ flux slope (below DMSO = inhibition, above = activation) at 10 µM; 3,700 compounds, 48% hits; AID 1717, 2009;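 active means thallium flux slope beyond 3 SD from same-plate DMSO control mean in most replicates, usually higher, sometimes lower; inconclusive means repeat tests gave conflicting results; inactive means no significant difference from controls in most replicates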;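 further: slope of initial-normalized fluorescence between seconds 10 and 20 after thallium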
HEK293 Tl flux2: native HEK Tl+ uptake effects, second counter-screen – HEK cells, counterscreen 2, counter-screen for KCC2 modulator project, confirmation; shares compounds with Cl transport mod; HEK293 parental, thallium flux FluoZin-2 fluorescence slope; thallium flux slope at 10 µM; 3,700 compounds, 33% hits;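 active means thallium flux slope above the same plate's solvent-control mean plus 3 SD in both duplicate wells; inconclusive means duplicate wells that disagreed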;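 further: run without ouabain in cells lacking the KCC2 cotransporter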
Each line names hits and unclear results; the compound was inactive in the other large screens (follow-up assays come after a bar, where shown). Most compounds without a hit are left out; they make up all but 4% or so of the library.

COc1ccc(C(=O)NC(=S)NCc2ccco2)cc1	Cl transport mod 6.8 (no result: WT yeast gro inh, MT stabilizer) | KCC2 sec1 inactive | KCC2 bumet counter 0.015 | KCC2 secondary2 inactive | HEK counter1 inconclusive | KCC2 ouabain inconclusive | HEK293 Tl flux2 inactive
CCOc1ccc(NC(=O)CN2CC(c3ccccc3)CC2=O)cc1 (stereo not given)	Cl transport mod -2.76 (no result: Pf gametocyte) | KCC2 sec1 inactive | KCC2 bumet counter inactive | KCC2 secondary2 inactive | HEK counter1 inactive | KCC2 ouabain inactive | HEK293 Tl flux2 inactive
Cc1cc(NC(=S)NC(=O)c2ccco2)c2ccccc2n1	Cl transport mod 29 | KCC2 sec1 inconclusive | KCC2 bumet counter 0.084 | KCC2 secondary2 0.066 | HEK counter1 0.056 | KCC2 ouabain 0.071 | HEK293 Tl flux2 0.058
CN(C)/C=C(\C#N)C(=O)c1cccc(Oc2ccc(Br)cc2)c1	none (no result: Pf gametocyte)
CN(C)c1ccc(NC(=O)c2sc(SCC(=O)Nc3nccs3)nc2N)cc1	Cl transport mod 14 | KCC2 sec1 inactive | KCC2 bumet counter 0.013 | KCC2 secondary2 inactive | HEK counter1 0.012 | KCC2 ouabain inconclusive | HEK293 Tl flux2 0.014
C=CCn1c(CCNC(=O)c2ccccc2F)nnc1SCC(=O)Nc1nc2ccccc2s1	none (no result: Cl transport mod, b-catenin transl, Pf gametocyte) | KCC2 sec1 inactive | KCC2 bumet counter inactive | KCC2 secondary2 0.025 | HEK counter1 inactive | KCC2 ouabain inactive | HEK293 Tl flux2 inactive
O=C(NC(=S)Nc1cccc2ncccc12)c1ccco1	Cl transport mod 13 | KCC2 sec1 inconclusive | KCC2 bumet counter 0.032 | KCC2 secondary2 inconclusive | HEK counter1 0.021 | KCC2 ouabain 0.028 | HEK293 Tl flux2 0.023
CC(C)(C)C1CCc2sc(C(=O)NNC(=O)CCl)cc2C1 (stereo not given)	Cl transport mod 3.3 | KCC2 sec1 inactive | KCC2 bumet counter 0.017 | KCC2 secondary2 inactive | HEK counter1 0.017 | KCC2 ouabain inconclusive | HEK293 Tl flux2 0.014
CCCCn1c(NC(=O)c2ccccc2Cl)c(C#N)c2nc3ccccc3nc21	none
CCOC(=O)c1cc2c(ccn2C)n1CC(=O)N1CCC(Cc2ccccc2)CC1	Cl transport mod -5.9 (no result: Pf gametocyte) | KCC2 sec1 inactive | KCC2 bumet counter inactive | KCC2 secondary2 inconclusive | HEK counter1 inactive | KCC2 ouabain 0.016 | HEK293 Tl flux2 inactive
C=CCOC(=O)C1=C(C)NC(=S)NC1c1cccs1 (stereo not given)	none
S=c1[nH]c(-c2ccccc2)cn1/N=C/c1ccccc1Br	Cl transport mod 46, WT yeast gro inh 68 (no result: Pf gametocyte) | KCC2 sec1 inconclusive | KCC2 bumet counter 0.066 | KCC2 secondary2 0.063 | HEK counter1 0.067 | KCC2 ouabain 0.079 | HEK293 Tl flux2 0.047
COc1ccc(/C=N/NC(=O)c2ccn[nH]2)cc1COc1ccc(F)cc1	none (no result: Pf gametocyte)
S=C(NCCCN1CCOCC1)NC1CC1	none
COc1cc([N+](=O)[O-])ccc1NC(=O)Oc1ccc(NC(C)=O)cc1	none (no result: WT yeast gro inh, Pf gametocyte, MT stabilizer)
CCN(C(=O)c1cnc(NC(C)C)cc1C(F)(F)F)c1ccc(Cl)cc1Cl	none (no result: WT yeast gro inh, MT stabilizer)
Cc1ccc(C)c2sc(NC(=O)c3nc4ccccc4s3)nc12	Cl transport mod 60.1 (no result: Pf gametocyte) | KCC2 sec1 0.0138 | KCC2 bumet counter 0.033 | KCC2 secondary2 inactive | HEK counter1 0.0595 | KCC2 ouabain 0.0364 | HEK293 Tl flux2 0.0154
COc1ccc(NC(=O)CN2CC(c3ccccc3)CC2=O)cc1OC (stereo not given)	none (no result: Pf gametocyte)
Cc1ccc(-c2ccc(CCC(=O)O)n2C(C)C)cc1	Cl transport mod -4.35 (no result: b-catenin transl, Pf gametocyte) | KCC2 sec1 inactive | KCC2 bumet counter inactive | KCC2 secondary2 inactive | HEK counter1 inactive | KCC2 ouabain inactive | HEK293 Tl flux2 inactive
CC1Cc2ccccc2N1C(=O)CSc1nc(-c2ccco2)cc(C(F)(F)F)n1 (stereo not given)	none (no result: Cl transport mod) | KCC2 sec1 inactive | KCC2 bumet counter inactive | KCC2 secondary2 inactive | HEK counter1 inactive | KCC2 ouabain inactive | HEK293 Tl flux2 inactive
CCOC(=O)C1(CCOc2ccccc2)CCN(Cc2ccc(OCC)c(CO)c2)CC1	none (no result: Cl transport mod, b-catenin transl, WT yeast gro inh, MT stabilizer)
COc1ccc2cc(CCNC(=O)c3ccc(Br)o3)c(=O)[nH]c2c1	none (no result: Pf gametocyte)
Cc1[nH]c2ccccc2c1/C=N/NC(N)=S	none (no result: WT yeast gro inh, MT stabilizer)
O=C(N/N=C/c1c[nH]c2ccccc12)c1sc2ccccc2c1Cl	none
C/C(=N\NC(=O)c1ccccc1)c1cccc(Br)c1	none
COc1cccc(Nc2n[nH]c(=S)s2)c1	Cl transport mod -6.8 | KCC2 sec1 inactive | KCC2 bumet counter inactive | KCC2 secondary2 0.021 | HEK counter1 inactive | KCC2 ouabain 0.011 | HEK293 Tl flux2 inactive
CC(/C=C/c1ccccc1)=N\NC(=O)c1ccc(Br)cc1	Cl transport mod 8.17 | KCC2 sec1 0.0224 | KCC2 bumet counter 0.0284 | KCC2 secondary2 inactive | HEK counter1 0.0157 | KCC2 ouabain inactive | HEK293 Tl flux2 0.0176
Cc1c(C(=O)NC(=S)NCC(C)C)oc2ccccc12	none
COC(=O)Cc1ccc(NC(=S)Nc2cccc(C)n2)cc1	none
